# Screens from PubChem BioAssay.
# ABHD5 PLIN5 PPI = ABHD5-PLIN5 protein interaction inhibition. AID 602281. inhibition, % at 4 µM. Q00G26+Q8WTS1. actives 0.78% (n = 360,000). Split G. princeps luciferase complementation, luminescence, 4 h;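 active = inhibition above the mean inhibition across every tested compound plus 3 SD, cut at about 22% in these data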
# core dimer inh = blocks dimerization of HCV core protein. TR-FRET GST/Flag-core106 dimerization, 1536-well. inhibition, % at 5 µM. actives 0.33% (n = 300,000). AID 1899;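 active = inhibition above the mean of all tested compounds plus 3 SD, set per screening campaign, cut at about 45% in these data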
#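 System: GST-tagged and Flag-tagged HCV core protein residues 1-106 / Input: core106 proteins, GST 13.5 nM and Flag 17 nM / Buffer or medium: KF-containing HEPES buffer, pH 7.45, DTT, CHAPS, BSA / Probe or stimulus: Eu-anti-GST and XL665-anti-Flag labelled anti-tag antibodies / Schedule: 4 h, 22.5 °C incubation / Technique: TR-FRET 671 and 617 nm emission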
# A3G deaminase = APOBEC3G (human) deaminase inhibition. actives 0.28% (n = 330,000). AID 493012. inhibition, % at 20 µM. recombinant A3G, ssDNA deamination FAM/TAMRA fluorescence;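 active = inhibition of at least 40% at 20 µM, with no more than 30% in the related APOBEC3A deaminase screen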
# Target sequence (Q9HC16 whole entry, looked up): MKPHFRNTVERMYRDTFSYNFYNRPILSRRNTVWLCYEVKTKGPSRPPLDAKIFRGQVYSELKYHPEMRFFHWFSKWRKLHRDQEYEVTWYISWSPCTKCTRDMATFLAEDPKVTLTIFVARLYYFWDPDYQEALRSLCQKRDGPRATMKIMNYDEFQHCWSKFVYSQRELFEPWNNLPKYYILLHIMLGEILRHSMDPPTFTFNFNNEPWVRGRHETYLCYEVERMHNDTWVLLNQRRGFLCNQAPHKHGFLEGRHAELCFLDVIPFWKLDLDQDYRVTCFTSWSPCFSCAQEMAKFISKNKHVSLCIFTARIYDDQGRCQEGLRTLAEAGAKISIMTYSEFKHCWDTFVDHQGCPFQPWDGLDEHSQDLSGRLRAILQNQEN
# NS3 helicase inh = blocks Hepatitis C virus NS3 helicase unwinding. actives 0.56% (n = 290,000). inhibition, % at 10.9 µM. NS3 helicase DNA unwinding, Cy5 molecular beacon fluorescence;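 active = inhibition above the mean of all tested compounds plus 3 SD, set per campaign, cut at about 35% in these data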
#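 System: HCV NS3 helicase fragment; control set: DMSO and thioflavine S; technique: Cy5 fluorescence at 0 and 60 min, beacon hairpin quenching; reagent: beacon DNA duplex substrate plus ATP; replicates: singlicate; schedule: 1 h reaction at 25 °C, ATP-initiated; medium: MOPS buffer pH 6.5 with MgCl2, DTT, Tween20, BSA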
# APOBEC3A inh = inhibitors of human APOBEC3A DNA deaminase | P31941 | recombinant A3A, FAM/TAMRA ssDNA deamination fluorescence | inhibition, % at 20 µM | actives 0.41% (n = 330,000);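 active = at least 40% inhibition at 20 µM here, with at most 30% in a related deaminase screen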
# Target sequence (P31941 whole entry, looked up): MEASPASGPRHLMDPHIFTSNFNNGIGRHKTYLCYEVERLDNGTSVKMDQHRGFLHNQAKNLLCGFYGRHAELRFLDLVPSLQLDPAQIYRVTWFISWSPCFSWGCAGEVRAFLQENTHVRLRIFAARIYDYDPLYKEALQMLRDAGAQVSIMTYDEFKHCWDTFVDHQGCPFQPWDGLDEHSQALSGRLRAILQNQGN
# PRMT1 FP inh = blocks human protein arginine methyltransferase 1; Q99873; inhibition, % at 2.79 µM; actives 1.3% (n = 370,000); recombinant PRMT1, activity-based probe fluorescence polarization; AID 652257;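 active = inhibition above about 21% made by adding two undisclosed values, limit read from the data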
# NS3 hel confirm = HCV NS3 helicase inhibition, confirmation assay | shares compounds with NS3 helicase inh | NS3 helicase DNA unwinding, Cy5 molecular beacon fluorescence | inhibition, % at 10.9 µM | actives 31% (n = 1,600) | AID 1943;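 active = inhibition above the mean of all tested compounds plus 3 SD, cutoff set per campaign, cut at about 36% in these data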
# FID counter trip = counter-screen for HCV NS3 helicase inhibitors: DNA intercalator displacement; shares compounds with NS3 helicase inh; DNA fluorescent intercalator displacement, fluorescence; inhibition, % at 7.9 µM; actives 4% (n = 1,600); AID 1945; in the data active = inhibition above about 37%;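 also: higher means more displacement of ethidium bromide from the DNA hairpin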
# A number is an active result; . = inactive; / = no result shown. Only some compounds are listed: those with a hit (about 2.9% of all), similar ones and a draw of the others.
SMILES,ABHD5 PLIN5 PPI,core dimer inh,A3G deaminase,NS3 helicase inh,APOBEC3A inh,PRMT1 FP inh,NS3 hel confirm,FID counter trip
O=C(N[C@@H](Cc1cccnc1)C(=O)N1CCC[C@H]1C(=O)NCCc1ccccc1Cl)c1cccs1,/,/,/,/,/,.,/,/
Cc1ccc(N(C(=O)c2csnn2)C(C(=O)NCc2ccccc2)c2ccccn2)cc1 (stereo not drawn),.,.,.,.,.,.,/,/
CO/N=C/c1ccc(N2CCN(C(=O)c3ccc(F)cc3)CC2)c([N+](=O)[O-])c1,.,.,.,40,.,.,.,.
CC(C)c1ccc(NC(=O)c2ccccc2NC(=O)C2CCCCC2C(=O)O)cc1 (stereo not drawn),.,/,.,45,.,.,48,.
CCOC(=O)C1=C(O)/C(=C/c2ccc(OCC(=O)O)c(OC)c2)SC1=Nc1ccc(OC)cc1,.,.,.,36,.,.,42,.
CNC(C)C#Cc1ccc2sc3cccc(OC)c3c(=O)c2c1 (stereo not drawn),.,.,.,39,.,.,.,.
CCC(c1c(C)n(C)n(-c2ccccc2)c1=O)c1c(C)n(C)n(-c2ccccc2)c1=O,.,.,.,39,.,.,.,.
COc1ccc(OC)c2c1C(=O)CC2C (stereo not drawn),.,/,/,/,/,.,/,/
CN(C(=O)COC(=O)c1cc2c(s1)CCCCC2)C1CCS(=O)(=O)C1 (stereo not drawn),.,.,.,.,.,.,/,/
CCCCCn1c(C)c2c(OCC)cccc(=O)c2c1C,.,.,.,53.6,.,.,.,.
O=C(NC(Cc1c[nH]c2ccccc12)C(=O)N/N=C/c1cccnc1)c1cccs1 (stereo not drawn),.,.,.,.,.,.,/,/
O=[N+]([O-])c1ccc(C(O)CN2CCN(c3ccccc3)CC2)cc1 (stereo not drawn),.,.,.,.,.,.,/,/
Cc1ccc(/C(O)=C2/C(=O)C(=O)N(c3ccccn3)C2c2ccc([N+](=O)[O-])cc2)cc1 (stereo not drawn),.,.,.,36,.,.,.,.
Cn1c(=S)[nH]c2ccccc21,.,.,.,.,.,.,/,/
CC(C)C[C@H](NC(=O)[C@H](Cc1ccccc1)n1c(=O)[nH]c2ccccc2c1=O)C(=O)N1CCC[C@@H]1C(=O)O,.,.,.,39,.,.,.,.
NC(=S)N/N=C/c1ccc2cccc(OCc3ccccc3)c2n1,.,.,.,39,.,.,.,.
CCS(=O)(=O)N1Cc2ccccc2CC1C(=O)Nc1nnc(SCc2c(Cl)cccc2Cl)s1 (stereo not drawn),.,.,.,.,.,.,/,/
COC(=O)C1=C(C)N(Cc2ccc(C(F)(F)F)cc2)C(=NCc2ccccc2)NC1c1cccc(C(F)(F)F)c1 (stereo not drawn),/,/,/,/,/,.,/,/
CCOC(=O)c1sc(NC(=O)C(C)(C)C)cc1C,.,.,.,.,.,.,/,/
COc1ccc(OC)c(/C=C/c2ccc3cccc(O)c3n2)c1,.,.,.,60,.,.,.,.
C/C(CC(=O)N1CCCC1)=N\NC(=O)c1cc2ccccc2cc1O,.,.,.,45,.,.,.,.
O=C1CC(N2CCN(Cc3ccccc3)CC2)C(=O)N1c1ccccc1 (stereo not drawn),.,.,.,.,.,.,/,/
O=[N+]([O-])/C(C=Nc1ccccc1O)=C\Nc1ccccc1O,.,/,/,38,/,.,.,.
O=C(NC(Cc1ccccc1)C(=O)O)/C(=C/c1ccc(Br)cc1)NC(=O)c1ccc(Br)o1 (stereo not drawn),.,.,.,41,.,.,38,.
COc1ccccc1NC(=O)CCS(=O)(=O)c1ccc2c(c1)NC(=O)C(C)S2 (stereo not drawn),.,.,.,46,.,/,.,.
SMILES,ABHD5 PLIN5 PPI,core dimer inh,A3G deaminase,NS3 helicase inh,APOBEC3A inh,PRMT1 FP inh,NS3 hel confirm,FID counter trip
COc1ccc(-c2nc3cc(C)c(Br)c(C)n3c2Cc2ccccc2C(F)(F)F)cc1OC,.,/,/,/,/,.,/,/
c1ccc(NCc2nc3ccccc3n2CCOc2ccccc2)cc1,.,.,.,.,.,.,/,/
NC(=S)N/N=C/c1c(O)ccc2ccccc12,.,.,.,57,.,.,.,.
CCOC(=O)c1c(NC(=O)COC(=O)c2ccc(Cl)nc2)sc(C)c1C,.,/,/,/,/,.,/,/
COc1cc(/C=C2\CC/C(=C\c3ccc(OCCO)c(OC)c3)C2=O)ccc1OCCO,.,.,.,.,.,.,/,/
S=C(Nc1ccc(N2CCOCC2)cc1)Nc1ccc2nc(-c3ccco3)c(-c3ccco3)nc2c1,.,83,.,55,.,43,.,.
Cc1nc2ccc(NC(=O)c3cc(S(=O)(=O)N4CCOCC4)ccc3C)cc2s1,.,.,.,.,.,.,/,/
CCN(CC)CCNC(=O)c1ccc(NC(=O)c2cn(-c3ccc(F)cc3)nc2-c2cccc(OC)c2)cc1,.,.,.,.,.,.,/,/
CCOC(=O)C1=C(O)/C(=C/c2cn(CC(=O)N3CCCC3)c3ccccc23)SC1=Nc1ccccc1,.,/,/,.,/,/,/,/
O=C(N/N=C/c1c(O)ccc2ccccc12)c1ccc(CO)nc1,.,.,.,39,.,.,.,.
O=C(NC(=S)NC1C2CC3CC(C2)CC1C3)c1ccccc1 (stereo not drawn),.,.,.,.,.,.,/,/
COC(=O)[C@]12C[C@H](CC(=O)NCc3ccc(C)o3)C(=O)N(CCC3=CCCCC3)C1=C[C@H](C(C)C)O[C@@H]2C1CC1,/,/,/,/,/,.,/,/
CC(=O)c1ccc(OC(=O)/C=C/c2ccccc2)cc1,.,.,.,39,.,.,.,.
CC(C)(C)C(=O)C[n+]1ccc(C(N)=O)cc1,.,.,.,47.0,.,.,.,.
Cc1ccc(-c2nc(CNC(=O)c3ccco3)cs2)cc1,.,.,.,41,.,.,.,.
CC(CC(=O)N1CCc2ccccc21)n1cccn1 (stereo not drawn),.,.,.,.,.,.,/,/
COc1ccc(N2CC(NC(=O)NCC(C)C)CC2=O)cc1 (stereo not drawn),.,.,.,53,.,.,.,.
O=C(c1ccco1)N(CCC(c1ccccc1)c1ccco1)Cc1ccccc1 (stereo not drawn),.,.,.,50,.,.,.,.
CCn1c(-c2ccc3ncccc3c2)n[nH]c1=S,.,.,.,.,.,.,/,/
CCc1nc2c(OCC3CCCCC3)cccn2c1N(C)C(=O)c1ccc(C)cc1,.,/,/,/,/,.,/,/
